From ChEMBL document CHEMBL4402581, “Monohydrazone Based G-Quadruplex Selective Ligands Induce DNA Damage and Genome Instability in Human Cancer Cells” (J Med Chem, 2020)
Calls of active or inactive are those of the source. The rule behind the calls is not given here.

Columns and labels:
Quadruplex DNA [1] = assay: Displacement of Thiazole orange from parallel Tel23 G4 quadruplex DNA incubated for 3 mins by spectrofluorimetry; assay type: nucleic-acid assay
In short: (§1)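 Pre-folded DNA (0.25 μM) in K phosphate/KCl buffer was mixed with thiazole orange: 0.50 μM for G4s, 0.75 μM for duplex. Ligand was added stepwise from 0.5 to 10 equiv, with 3 min equilibration at 20 °C after each addition. Excitation 495 nm; emission read at 543 nm. Displacement % = 100 − (F/F0 × 100). DC50 is the concentration giving 50% displacement.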

Quadruplex DNA [2] = assay: Stabilization of c-Kit1 G4 quadruplex DNA assessed as change in melting temperature at 10 mol.equiv by circular dichroism melting assay; assay type: nucleic-acid assay
In short: (§2)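 CD melting from 20 to 100 °C at 1 °C/min, monitored at 264 nm (c-Kit1, c-Kit2, c-Myc, Tel23-p), 287 nm (Tel23-h) or 280 nm (hairpin). Ligand was at 10 mol equiv with folded DNA (15 μM G4, 30 μM hairpin). ΔTm is Tm with ligand minus Tm without, from curve fits, averaged over triplicates.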

U2OS [3] = assay: Induction of DNA damage in human U2OS cells assessed as increase in gammaH2AX phosphorylation at S139 at 10 uM incubated for 4 hrs by immunofluorescence microscopy; assay type: functional, cell-based
In short: (§3)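 U2OS cells were treated with 10 μM for 4 h, pre-extracted 3 min with CSK buffer containing 0.5% Triton X-100, and fixed in 2% paraformaldehyde. Co-stained 1 h for 53BP1 and γH2AX, with DAPI counterstain. Foci were counted per nucleus and normalized to the untreated mean, across three biological replicates.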

U2OS [4] = assay: Induction of DNA:RNA hybrid formation in human U2OS cells assessed as increase in R loop formation at 10 uM incubated for 30 mins by S9.6 immunofluorescence microscopy; assay type: functional, cell-based
In short: (§4)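 U2OS cells were treated at 10 μM for 5–60 min, 24 h after seeding, then fixed in cold methanol and permeabilized with acetone. Stained with S9.6 antibody and anti-nucleolin. The nucleolar signal was subtracted from total nuclear S9.6 fluorescence, and values were normalized to the untreated mean; two biological replicates.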

Quadruplex DNA [5] = assay: Stabilization of G4 quadruplex DNA in human U2OS cells assessed as change in size of BG4 foci at 2 uM incubated for 24 hrs by immunofluorescence microscopy; assay type: cell-based
Quadruplex DNA [6] = assay: Binding affinity at FAM/TAMRA-tagged parallel Tel21 G4 quadruplex DNA assessed as melting temperature at 2 uM in presence of 25 fold excess duplex DNA by FRET melting assay (reference value: 55.4 +/- 0.2 degreeC); assay type: nucleic-acid assay
In short: (§5)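 Dual FAM/TAMRA-labelled oligos (0.2 μM) in 20 mM K phosphate pH 7.0 with 5 mM KCl, annealed 90 °C 5 min, slow-cooled overnight, held 4 °C 24 h. The Tel21 parallel form was annealed at high DNA concentration. Ligand 2 μM. Unlabelled ds12 duplex competitor at 0, 5 or 10 μM final. Tm was read from FRET melting curves.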

[7] = Stabilization of hairpin-duplex DNA assessed as change in melting temperature at 10 mol.equiv by circular dichroism melting assay; in short: as §2
Quadruplex DNA [8] = assay: Effect on parallel Tel23 G4 quadruplex DNA architecture at 10 mol.equiv by circular dichroism spectral analysis; assay type: nucleic-acid assay
In short: (§6)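 CD spectra of 15 μM G4s or 30 μM hairpin in 20 mM K phosphate pH 7.0 with 5 mM KCl, after annealing. Recorded at 20 °C over 230–360 nm, three scans averaged, buffer baseline subtracted. Ligand was added at 10 mol equiv to the folded DNA from a 10 mM DMSO stock.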

Quadruplex DNA [9] = assay: Displacement of Thiazole orange from c-Kit2 G4 quadruplex DNA incubated for 3 mins by spectrofluorimetry relative to control; assay type: nucleic-acid assay; in short: as §1
Quadruplex DNA [10] = assay: Stabilization of G4 quadruplex DNA in human U2OS cells assessed as TRF2 foci per cell at 2 uM incubated for 24 hrs by immunofluorescence microscopy (reference value: 15.8 +/- 2.6%); assay type: cell-based
Quadruplex DNA [11] = assay: Effect on human Tel23 G4 quadruplex DNA architecture at 10 mol.equiv by circular dichroism spectral analysis; assay type: nucleic-acid assay; in short: as §6
U2OS [12] = assay: Cytotoxicity against human U2OS cells assessed as reduction in cell viability incubated for 24 hrs followed by 48 hrs of recovery in drug-free medium by MTT assay; assay type: functional, cell-based
In short: (§7)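 Cells grown in DMEM with 10% FBS and 1% glutamine at 37 °C, 5% CO2, and seeded 25 × 10^4 per well. Treatment began 24 h after seeding and lasted 1 or 24 h, followed by 48 h in drug-free medium. MTT was added for 1 h at 37 °C, then DMSO solubilization and absorbance at 595 nm. IC50 came from linear regression; two independent experiments, each in triplicate.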

[13] = Effect on hairpin-duplex DNA architecture at 10 mol.equiv by circular dichroism spectral analysis; in short: as §6
Quadruplex DNA [14] = assay: Effect on c-Kit1 G4 quadruplex DNA architecture at 10 mol.equiv by circular dichroism spectral analysis; assay type: nucleic-acid assay; in short: as §6
Quadruplex DNA [15] = assay: Stabilization of G4 quadruplex DNA in human U2OS cells assessed as colocalization of TRF2/[…] foci at 2 uM incubated for 24 hrs by immunofluorescence microscopy (reference value: 18.4 +/- 2.81%); assay type: cell-based
U2OS [16] = assay: Induction of DNA damage in human U2OS cells assessed as increase in phosphorylated 53BPI foci colocalization with gammaH2AX foci at 10 uM incubated for 4 hrs by immunofluorescence microscopy; assay type: functional, cell-based; in short: as §3
U2OS [17] = assay: Induction of genome instability in human U2OS cells assessed as fold increase in micronuclei formation per 100 cells at 10 uM incubated for 24 hrs by immunofluorescence microscopy relative to control; assay type: functional
In short: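 U2OS cells were treated for 24 h, fixed in 4% paraformaldehyde, permeabilized with 0.5% Triton X-100, and stained with DAPI. Micronuclei were counted per 100 cells.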

Quadruplex DNA [18] = assay: Displacement of Thiazole orange from parallel Tel23 G4 quadruplex DNA incubated for 3 mins by spectrofluorimetry relative to control; assay type: nucleic-acid assay; in short: as §1
Quadruplex DNA [19] = assay: Binding affinity at FAM/TAMRA-tagged c-Kit2 G4 quadruplex DNA assessed as melting temperature at 2 uM by FRET melting assay (reference value: 69.7 +/- 0.3 degreeC); assay type: nucleic-acid assay; in short: as §5
U2OS [20] = assay: Induction of DNA:RNA hybrid formation in human U2OS cells assessed as increase in R loop formation at 10 uM incubated for 60 mins by S9.6 immunofluorescence microscopy; assay type: functional, cell-based; in short: as §4
Quadruplex DNA [21] = assay: Effect on c-Kit2 G4 quadruplex DNA architecture at 10 mol.equiv by circular dichroism spectral analysis; assay type: nucleic-acid assay; in short: as §6
Quadruplex DNA [22] = assay: Binding affinity at FAM/TAMRA-tagged parallel Tel21 G4 quadruplex DNA assessed as melting temperature at 2 uM by FRET melting assay (reference value: 55.4 +/- 0.2 degreeC); assay type: nucleic-acid assay; in short: as §5
HeLa = assay: Cytotoxicity against human HeLa cells assessed as reduction in cell viability incubated for 1 hr followed by 48 hrs of recovery in drug free medium by MTT assay; assay type: functional, cell-based; in short: as §7
[23] = Displacement of Thiazole orange from hairpin duplex DNA incubated for 3 mins by spectrofluorimetry; in short: as §1
Quadruplex DNA [24] = assay: Binding affinity at FAM/TAMRA-tagged c-Kit2 G4 quadruplex DNA assessed as melting temperature at 2 uM in presence of 50 fold excess duplex DNA by FRET melting assay (reference value: 69.7 +/- 0.3 degreeC); assay type: nucleic-acid assay; in short: as §5

DC50 (Quadruplex DNA [1]): 480 nM | Activity (Quadruplex DNA [2]): Active | Tm (Quadruplex DNA [6]): 67.7 °C | Activity [7]: Active | Activity (Quadruplex DNA [8]): inactive | inhibition (Quadruplex DNA [9]): 100% | Activity (Quadruplex DNA [11]): inactive | Activity [13]: inactive | Activity (Quadruplex DNA [14]): inactive | inhibition (Quadruplex DNA [18]): 80% | Tm (Quadruplex DNA [19]): 77.9 °C | Activity (Quadruplex DNA [21]): inactive | Tm (Quadruplex DNA [22]): 68.6 °C | DC50 [23]: 8570 nM | Tm (Quadruplex DNA [24]): 76.5 °C
Compound: CC(C)(C)c1cc(/C=N/NC(=N)N)c(O)c(/C=C2/C(=O)Nc3c2ccc2ccccc32)c1.Cl
Activity (U2OS [3]): Active | Activity (U2OS [4]): Active | Activity (Quadruplex DNA [5]): inactive | Activity (Quadruplex DNA [10]): 15% | IC50 (U2OS [12]): 2060 nM | Activity (Quadruplex DNA [15]): 16.4% | Activity (U2OS [16]): Active | fold change (FC) (U2OS [17]): 3 | Activity (U2OS [20]): Active | IC50 (HeLa): 3940 nM
